In ChEMBL document CHEMBL5058577, “EUbOPEN Chemogenomics Library 2 (Multiplex)” (2022):

Tested on: HEK-293T
Assay: Multiplex assay against HEK293T
Assay type: toxicity, cell-based
Conditions: human
Summary of the method: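 Four dyes were applied at seeding to live cells: Hoechst33342, BioTracker Green Microtubule Cytoskeleton Dye, MitoTracker Red and Annexin V Alexa Fluor 680. Imaging after compound addition used a CQ1 microscope at 37°C and 5% CO2. CellPathfinder machine-learning gating then sorted cells into Hoechst high-intensity objects or normal cells, normal cells into healthy, pyknosed or fragmented nuclei, and pyknosed cells into mitotic or apoptotic, with tubulin, mitochondrial-mass and membrane-permeability phenotypes given as per cents of healthy-nucleus cells.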

[1] = 12 h, 1 µM, compound concentration 1 uM, replicate 1
[2] = 12 h, 1 µM, compound concentration 1 uM, replicate 2
[3] = 12 h, 10 µM, compound concentration 10 uM, replicate 1
[4] = 12 h, 10 µM, compound concentration 10 uM, replicate 2
[5] = 24 h, 1 µM, compound concentration 1 uM, replicate 1
[6] = 24 h, 1 µM, compound concentration 1 uM, replicate 2
[7] = 24 h, 10 µM, compound concentration 10 uM, replicate 1
[8] = 24 h, 10 µM, compound concentration 10 uM, replicate 2
[9] = 48 h, 1 µM, compound concentration 1 uM, replicate 1
[10] = 48 h, 1 µM, compound concentration 1 uM, replicate 2
[11] = 48 h, 10 µM, compound concentration 10 uM, replicate 1
[12] = 48 h, 10 µM, compound concentration 10 uM, replicate 2

Cc1nc2ccc(Oc3ccc(F)cc3)cc2c(=O)n1C[C@H]1CCCN(C(C)C)C1.Cl
Population Apoptotic (%) [1]: 40%
Population Fragmented Nuclei (%) [1]: 7%
Population Healthy Nuclei (%) [1]: 80%
Population Hoechst High Intensity Objects (%) [1]: 6%
Population Membrane Permeable-Phenotype (%) [1]: 0%
Population Mitochondria Different-Phenotype (%) [1]: 50%
Population Mitotic Cells (%) [1]: 60%
Population Normal (%) [1]: 93%
Population Pyknosed Nuclei (%) [1]: 11%
Population Tubulin-Different-Phenotype (%) [1]: 42%
Total Cell Count [1]: 381
Population Apoptotic (%) [2]: 61%
Population Fragmented Nuclei (%) [2]: 5%
Population Healthy Nuclei (%) [2]: 70%
Population Hoechst High Intensity Objects (%) [2]: 27%
Population Mitochondria Different-Phenotype (%) [2]: 69%
Population Mitotic Cells (%) [2]: 38%
Population Normal (%) [2]: 72%
Population Pyknosed Nuclei (%) [2]: 24%
Population Tubulin-Different-Phenotype (%) [2]: 34%
Total Cell Count [2]: 204
Population Apoptotic (%) [3]: 54%
Population Fragmented Nuclei (%) [3]: 7%
Population Healthy Nuclei (%) [3]: 78%
Population Hoechst High Intensity Objects (%) [3]: 17%
Population Membrane Permeable-Phenotype (%) [3]: 0%
Population Mitochondria Different-Phenotype (%) [3]: 81%
Population Mitotic Cells (%) [3]: 45%
Population Normal (%) [3]: 82%
Population Pyknosed Nuclei (%) [3]: 13%
Population Tubulin-Different-Phenotype (%) [3]: 76%
Total Cell Count [3]: 405
Population Apoptotic (%) [4]: 61%
Population Fragmented Nuclei (%) [4]: 8%
Population Healthy Nuclei (%) [4]: 74%
Population Hoechst High Intensity Objects (%) [4]: 20%
Population Mitochondria Different-Phenotype (%) [4]: 94%
Population Mitotic Cells (%) [4]: 38%
Population Normal (%) [4]: 79%
Population Pyknosed Nuclei (%) [4]: 17%
Population Tubulin-Different-Phenotype (%) [4]: 73%
Total Cell Count [4]: 310
Population Apoptotic (%) [5]: 31%
Population Fragmented Nuclei (%) [5]: 11%
Population Healthy Nuclei (%) [5]: 80%
Population Hoechst High Intensity Objects (%) [5]: 4%
Population Membrane Permeable-Phenotype (%) [5]: 0%
Population Mitochondria Different-Phenotype (%) [5]: 36%
Population Mitotic Cells (%) [5]: 68%
Population Normal (%) [5]: 95%
Population Pyknosed Nuclei (%) [5]: 8%
Population Tubulin-Different-Phenotype (%) [5]: 27%
Total Cell Count [5]: 553
Population Apoptotic (%) [6]: 37%
Population Healthy Nuclei (%) [6]: 72%
Population Hoechst High Intensity Objects (%) [6]: 22%
Population Mitochondria Different-Phenotype (%) [6]: 52%
Population Mitotic Cells (%) [6]: 62%
Population Normal (%) [6]: 77%
Population Pyknosed Nuclei (%) [6]: 16%
Population Tubulin-Different-Phenotype (%) [6]: 20%
Total Cell Count [6]: 281
Population Apoptotic (%) [7]: 49%
Population Fragmented Nuclei (%) [7]: 10%
Population Healthy Nuclei (%) [7]: 73%
Population Hoechst High Intensity Objects (%) [7]: 12%
Population Membrane Permeable-Phenotype (%) [7]: 3%
Population Mitochondria Different-Phenotype (%) [7]: 67%
Population Mitotic Cells (%) [7]: 50%
Population Normal (%) [7]: 87%
Population Pyknosed Nuclei (%) [7]: 15%
Population Tubulin-Different-Phenotype (%) [7]: 70%
Total Cell Count [7]: 525
Population Apoptotic (%) [8]: 68%
Population Fragmented Nuclei (%) [8]: 11%
Population Healthy Nuclei (%) [8]: 75%
Population Hoechst High Intensity Objects (%) [8]: 23%
Population Membrane Permeable-Phenotype (%) [8]: 0%
Population Mitochondria Different-Phenotype (%) [8]: 88%
Population Mitotic Cells (%) [8]: 31%
Population Normal (%) [8]: 76%
Population Pyknosed Nuclei (%) [8]: 12%
Population Tubulin-Different-Phenotype (%) [8]: 68%
Total Cell Count [8]: 334
Population Apoptotic (%) [9]: 27%
Population Fragmented Nuclei (%) [9]: 19%
Population Healthy Nuclei (%) [9]: 75%
Population Hoechst High Intensity Objects (%) [9]: 1%
Population Membrane Permeable-Phenotype (%) [9]: 1%
Population Mitochondria Different-Phenotype (%) [9]: 22%
Population Mitotic Cells (%) [9]: 72%
Population Normal (%) [9]: 98%
Population Pyknosed Nuclei (%) [9]: 5%
Population Tubulin-Different-Phenotype (%) [9]: 14%
Total Cell Count [9]: 901
Population Apoptotic (%) [10]: 60%
Population Fragmented Nuclei (%) [10]: 13%
Population Healthy Nuclei (%) [10]: 80%
Population Hoechst High Intensity Objects (%) [10]: 7%
Population Membrane Permeable-Phenotype (%) [10]: 0%
Population Mitochondria Different-Phenotype (%) [10]: 36%
Population Mitotic Cells (%) [10]: 39%
Population Normal (%) [10]: 92%
Population Pyknosed Nuclei (%) [10]: 6%
Total Cell Count [10]: 380
Population Apoptotic (%) [11]: 47%
Population Fragmented Nuclei (%) [11]: 15%
Population Healthy Nuclei (%) [11]: 74%
Population Hoechst High Intensity Objects (%) [11]: 11%
Population Membrane Permeable-Phenotype (%) [11]: 2%
Population Mitochondria Different-Phenotype (%) [11]: 60%
Population Mitotic Cells (%) [11]: 52%
Population Normal (%) [11]: 88%
Population Pyknosed Nuclei (%) [11]: 9%
Population Tubulin-Different-Phenotype (%) [11]: 62%
Total Cell Count [11]: 754
Population Apoptotic (%) [12]: 67%
Population Fragmented Nuclei (%) [12]: 17%
Population Healthy Nuclei (%) [12]: 72%
Population Hoechst High Intensity Objects (%) [12]: 22%
Population Membrane Permeable-Phenotype (%) [12]: 0%
Population Mitochondria Different-Phenotype (%) [12]: 69%
Population Mitotic Cells (%) [12]: 32%
Population Normal (%) [12]: 78%
Population Tubulin-Different-Phenotype (%) [12]: 58%
Total Cell Count [12]: 459
